Reference: article PMC3387347 (Investigational new drugs, 2012)

Key:
[1] = In vivo cassette dosing pharmacokinetic study in normal mice; set-up: species or system mouse; settings: for AUCb: normal brain; for Kp / clearance / Vd: male, ICR, mouse, 5 mg/kg, normal mice; for Kp: brain, intravenous, Pb (brain partition coefficient, AUCb/AUCp); for clearance / Vd: plasma, iv; for clearance: CL (total systemic clearance); for Vd: Vd (apparent volume of distribution)
Procedure, shortened: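 Adult male ICR mice each received a compound mixture in NMP:PEG300:water (1:4:5 by volume) as an IV bolus into a lateral tail vein. The dose was about 5 mg/kg per compound, with one compound at 1.67 mg/kg. Plasma and brain were collected at various times, stored at −80°C and quantified by LC/MS/MS. AUCb was derived by noncompartmental analysis.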

[2] = mice; cited from earlier work
Pgp = settings: cited from earlier work
[3] = cassette B, IV approximately 5 mg/kg
[4] = cassette C, IV approximately 5 mg/kg

Which results are given for `COc1cc2ncnc(Nc3ccc(F)c(Cl)c3)c2cc1OCCCN1CCOCC1` [Gefitinib]?
AUCb ([1]; cassette A, IV approximately 5 mg/kg (ON271320 1.67 mg/kg)): 1968.6 ng·h/g; AUCb [1, 3]: 2685.2 ng·h/g; AUCb [1, 4]: 3491.2 ng·h/g; Kp [1, 3]: 2.5; Kp [1, 4]: 1.9; clearance [1, 3]: 71.7 mL/min/kg; clearance [1, 4]: 43.3 mL/min/kg; Vd [1, 3]: 9.9 L/kg; Vd [1, 4]: 8.9 L/kg; bound to plasma proteins [2]: 95%; concentration reported to inhibit Pgp (Pgp): 100 µM
